According to ChEMBL document CHEMBL1151210, “Antioxidative constituents from the leaves of Hypericum styphelioides” (J Nat Prod, 2004):

How the values were obtained:
[1] = Antioxidant activity assessed as trolox equivalent of ABTS radical scavenging activity by spectrophotometry; type: functional
In short: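 ABTS radical monocation, preformed, scavenging read spectrophotometrically. Samples were diluted in MeOH to 0.3, 0.5, 1.0, 1.5 and 2.0 mM. 10 µL of sample or Trolox standard was added to 1.0 mL diluted ABTS, with MeOH as control. % inhibition of A734 vs control was taken 1 min after mixing, in triplicate. Value = Trolox concentration matching the inhibition of 1 mM compound.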

[2] = Antioxidant activity assessed as trolox equivalent of free radical scavenging activity by chemiluminescence assay; type: functional
In short: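 Measures inhibition of p-iodophenol-enhanced chemiluminescence from a horseradish peroxidase/perborate/luminol system. Signal reagent was made by dissolving tablets (luminol, p-iodophenol enhancer, perborate oxidant) in assay buffer. Trolox served as reference antioxidant, and activity is expressed in Trolox-equivalent mM.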

Compound	Activity [1] [mM]	Activity [2] [mM]
O=C(c1ccccc1)c1cc(O)c([C@@H]2O[C@H](CO)[C@@H](O)[C@H](O)[C@H]2O)c(O)c1	1.93	1.24
CC(C)=CCC/C(C)=C/Cc1c(O)cc(O)c(C(=O)CC(C)C)c1O	1.1	0.96
C=C(C)[C@H]1C[C@H](c2c(O)cc3oc4c(O)c(O)ccc4c(=O)c3c2O)C(C)(C)C1	2.75	1.78
C=C(C)[C@H]1C[C@H](c2c(O)cc3oc4c(O)cccc4c(=O)c3c2O)C(C)(C)C1	2.92	1.94
C[C@@H]1O[C@@H](OC[C@H]2O[C@@H](Oc3c(-c4ccc(O)c(O)c4)oc4cc(O)cc(O)c4c3=O)[C@H](O)[C@@H](O)[C@@H]2O)[C@H](O)[C@H](O)[C@H]1O	2.78	2.54
O=c1c(O)c(-c2ccc(O)c(O)c2)oc2cc(O)cc(O)c12	3.33	3.09
